Assay results: article PMC6912599 (European journal of medicinal chemistry, 2018)
Read-outs that look alike come from different tables or passages of the source.

How the values were obtained:
α1β3 GABAAR [1] = target: T1, α1β3 GABAAR (Homo sapiens, UniProt P14867+P28472); assay: Inhibition of [3H]21-pTFDBzox-AP photolabeling of purified α1β3 GABAAR; format: binding; settings: for inhibition of photolabeling at high concentrations: same extent as 30 μM allopregnanolone
T1 sequence (P14867 28-456): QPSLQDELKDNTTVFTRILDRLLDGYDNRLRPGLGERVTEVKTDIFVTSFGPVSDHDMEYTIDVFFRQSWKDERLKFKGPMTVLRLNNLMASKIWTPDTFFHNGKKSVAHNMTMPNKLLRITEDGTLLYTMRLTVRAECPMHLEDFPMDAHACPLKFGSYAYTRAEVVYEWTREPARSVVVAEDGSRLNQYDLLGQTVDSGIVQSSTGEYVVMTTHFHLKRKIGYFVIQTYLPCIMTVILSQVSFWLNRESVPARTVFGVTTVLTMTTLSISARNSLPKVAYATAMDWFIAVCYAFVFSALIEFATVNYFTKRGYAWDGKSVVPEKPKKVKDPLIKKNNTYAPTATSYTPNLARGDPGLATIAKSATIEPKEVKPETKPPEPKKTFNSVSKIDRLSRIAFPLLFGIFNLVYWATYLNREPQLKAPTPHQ
T1 sequence (P28472 26-473): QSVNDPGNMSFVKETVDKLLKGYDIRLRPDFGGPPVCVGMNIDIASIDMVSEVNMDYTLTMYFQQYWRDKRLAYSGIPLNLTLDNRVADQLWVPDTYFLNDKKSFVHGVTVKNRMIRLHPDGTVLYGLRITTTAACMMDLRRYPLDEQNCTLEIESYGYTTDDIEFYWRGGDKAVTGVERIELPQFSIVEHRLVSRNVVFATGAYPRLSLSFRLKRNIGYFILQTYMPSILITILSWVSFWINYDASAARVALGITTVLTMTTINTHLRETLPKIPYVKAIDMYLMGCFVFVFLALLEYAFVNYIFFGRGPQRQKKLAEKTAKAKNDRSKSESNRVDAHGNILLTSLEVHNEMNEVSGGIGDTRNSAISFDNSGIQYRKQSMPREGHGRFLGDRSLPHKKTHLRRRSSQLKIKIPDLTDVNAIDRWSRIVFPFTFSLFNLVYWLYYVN

α1β3γ2L GABAAR [2] = target: T2, α1β3γ2L GABAAR (Homo sapiens, UniProt P14867+P28472); assay: Voltage clamp electrophysiology of α1β3γ2L GABAAR expressed in Xenopus oocytes; format: cell-based; settings: for enhancement of EC5 GABA-activated currents: 10 μM compound; for enhancement of EC5 GABA-activated currents / potentiation of EC5 GABA-activated chloride currents (up to): EC5 GABA (4 μM); for potentiation of EC5 GABA-activated chloride currents (up to): maximum concentration tested 100 μM
Target sequence in this assay (P18507 40-475 partner, one chain of several): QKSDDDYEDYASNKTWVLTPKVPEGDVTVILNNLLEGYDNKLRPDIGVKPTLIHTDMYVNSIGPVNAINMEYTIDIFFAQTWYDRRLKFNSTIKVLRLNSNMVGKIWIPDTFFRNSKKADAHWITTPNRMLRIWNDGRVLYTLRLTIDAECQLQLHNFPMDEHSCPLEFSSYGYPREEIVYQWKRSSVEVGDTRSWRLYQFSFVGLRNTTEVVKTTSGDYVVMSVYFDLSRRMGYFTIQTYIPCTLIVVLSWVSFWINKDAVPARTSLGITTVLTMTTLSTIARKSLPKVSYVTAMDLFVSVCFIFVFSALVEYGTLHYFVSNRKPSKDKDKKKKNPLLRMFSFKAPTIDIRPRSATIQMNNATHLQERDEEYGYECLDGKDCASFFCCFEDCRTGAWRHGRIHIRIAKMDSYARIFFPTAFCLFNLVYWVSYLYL

α1Q242Wβ3γ2L receptors = α1Q242Wβ3γ2L receptors (Homo sapiens, UniProt P14867+P28472, Q269W); assay: Electrophysiology of steroid site mutant α1Q242Wβ3γ2L receptors in oocytes; format: cell-based; settings: 10 μM steroid; EC5 GABA
How it was run: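 Female Xenopus laevis stage V oocytes were injected with up to 10 ng of α1Q242W, β3 and γ2L mRNA (1:1:3) and held ≥24 h. Two-electrode voltage clamp was run at −50 mV and 20–22°C, with ND96 (pH 7.4) superfusion at 2–3 mL/min.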

α1L264Tβ3γ2L receptors = α1L264Tβ3γ2L receptors (Homo sapiens, UniProt P14867+P28472, L291T); assay: Direct activation of spontaneously gating α1L264Tβ3γ2L receptors in oocytes; format: cell-based
α1β3γ2 GABAAR = α1β3γ2 GABAAR (Homo sapiens, UniProt P14867+P28472); assay: Inhibition of [3H]21-pTFDBzox-AP photolabeling of purified α1β3γ2 GABAAR; format: binding; settings: 30 μM; 0.8 μM [3H]21-pTFDBzox-AP
α1β3γ2L GABAAR [3] = target: T2, α1β3γ2L GABAAR; assay: Modulation of 2 nM [3H]muscimol binding to α1β3γ2L GABAAR
Target sequence in this assay (P18507 40-475, one chain of several, further chain): as the sequence (P18507 40-475 partner, one chain of several) above

α1β3 GABAAR [4] = target: T1, α1β3 GABAAR; assay: Voltage clamp electrophysiology of α1β3 GABAAR expressed in Xenopus oocytes; format: cell-based
tadpoles [5] = assay: Loss of righting reflexes; format: in vivo, tadpole
α1β3 GABAAR [6] = target: T1, α1β3 GABAAR; assay: Modulation of 2 nM [3H]muscimol binding to α1β3 GABAAR
tadpoles [7] = settings: read-out: published anesthetic EC50s; tadpole LoRR; cited from earlier work

Chain of α1L264Tβ3γ2L receptors (P18507 40-475, one chain of several): as the sequence (P18507 40-475 partner, one chain of several) above
Chain of α1L264Tβ3γ2L receptors (P14867 28-456 L291T, one chain of several): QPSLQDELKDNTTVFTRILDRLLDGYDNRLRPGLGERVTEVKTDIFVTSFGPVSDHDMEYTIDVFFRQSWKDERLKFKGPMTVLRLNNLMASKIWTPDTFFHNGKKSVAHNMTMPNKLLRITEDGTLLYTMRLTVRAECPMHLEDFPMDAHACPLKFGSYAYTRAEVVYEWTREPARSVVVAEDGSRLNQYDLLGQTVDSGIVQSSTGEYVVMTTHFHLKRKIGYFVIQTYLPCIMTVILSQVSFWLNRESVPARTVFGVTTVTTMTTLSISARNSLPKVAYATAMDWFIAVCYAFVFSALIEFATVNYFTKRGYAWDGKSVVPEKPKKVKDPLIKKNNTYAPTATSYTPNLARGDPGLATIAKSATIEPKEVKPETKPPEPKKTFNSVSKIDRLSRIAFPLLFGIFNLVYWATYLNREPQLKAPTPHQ
Chain of α1Q242Wβ3γ2L receptors (P14867 28-456 Q269W, one chain of several): as the sequence (P14867 28-456 L291T, one chain of several) above, with Q242W, T264L counted along it
Chain of α1Q242Wβ3γ2L receptors (P18507 40-475 partner, one chain of several): as the sequence (P18507 40-475 partner, one chain of several) above
Chain of α1β3γ2 GABAAR (P18507 40-475 partner, one chain of several): as above

## C[C@]12CC[C@@H](O)C[C@@H]1CC[C@@H]1[C@@H]2CC[C@]2(C)[C@@H](C(=O)CO)CC[C@@H]12 [THDOC, 5α-pregnan-3α, 21-diol-20-one, reference compound]
α1β3 GABAAR [1]
  inhibition of photolabeling at high concentrations: 60%
α1β3γ2L GABAAR [2]
  enhancement of EC5 GABA-activated currents: 16 ± 2.1 fold
α1Q242Wβ3γ2L receptors
  positive modulation in α1Q242W mutant receptors: eliminated positive modulation

## CC(=O)[C@H]1CC[C@H]2[C@@H]3CC[C@@H]4C[C@H](O)CC[C@]4(C)[C@H]3CC[C@]12C [pregnanolone, 5β-pregnan-3α-ol-20-one]
α1β3 GABAAR [1]
  IC50: 700 nM
  inhibition of photolabeling at high concentrations: 60%

## Picrotoxin [reference compound]
α1L264Tβ3γ2L receptors; 2 mM
  outward currents as % of maximal GABA-induced inward currents: about 40%

## CC(=O)[C@H]1CC[C@H]2[C@@H]3CC[C@H]4C[C@H](O)CC[C@]4(C)[C@H]3CC[C@]12C [allopregnanolone, 5α-pregnan-3α-ol-20-one]
α1β3γ2 GABAAR
  reduction of β subunit photolabeling: 70%
α1β3 GABAAR [1]; 30 μM, 0.8 μM [3H]21-pTFDBzox-AP
  reduction of β subunit photolabeling: 60%

## CC(=O)[C@H]1CC[C@H]2[C@@H]3CC4(N=N4)[C@H]4C[C@H](O)CC[C@]4(C)[C@H]3C(=O)C[C@]12C [6-azi-OAP, 6-Azi-3α-hydroxy-5α-pregnane-11,20-dione]
α1β3γ2L GABAAR [3]; α1β3γ2 GABAARs
  Hill coefficient nH of [3H]muscimol binding enhancement: 1.3 ± 0.15
  efficacy of modulation of [3H]muscimol binding: 330 ± 9%
α1β3 GABAAR [4]; 15 μM, not shown
  effect on GABA dose-response curves compared with α1β3γ2L: similar
α1β3γ2L GABAAR [2]; 15 μM 6-azi-OAP
  decrease of GABA EC50: approximately 3 fold
α1β3γ2L GABAAR [2]
  potentiation of EC5 GABA-activated chloride currents (up to): 10.1 ± 0.67 fold

## CC(=O)[C@H]1CC[C@H]2[C@@H]3CC4(N=N4)[C@@H]4C[C@H](O)CC[C@]4(C)[C@H]3C(=O)C[C@]12C [6-azi-OP, 6-Azi-3α-hydroxy-5β-pregnane-11,20-dione]
α1β3γ2L GABAAR [3]; α1β3γ2 GABAARs
  Hill coefficient nH of [3H]muscimol binding enhancement: 1.6 ± 0.1
  efficacy of modulation of [3H]muscimol binding: 241 ± 3%
α1β3γ2L GABAAR [2]
  potentiation of EC5 GABA-activated chloride currents (up to): 8.0 ± 1.4 fold

## 21-[4-(3-(Trifluoromethyl)-3H-diazirin-3-yl)benzoxy]allopregnanolone [21-pTFDBzox-AP]
α1β3γ2L GABAAR [3]; detergent/lipid micelles
  Hill coefficient nH of [3H]muscimol binding enhancement: 1.15 ± 0.36
  maximal enhancement of [3H]muscimol binding: 135 ± 1%
α1β3γ2L GABAAR [3]; membranes
  Hill coefficient nH of [3H]muscimol binding enhancement: 1.09 ± 0.22
  maximal enhancement of [3H]muscimol binding: 199 ± 30%
α1β3 GABAAR [4]; 10 μM compound, EC10 GABA (1 μM)
  enhancement of EC10 GABA-activated currents: 2.1± 0.4 fold
α1β3 GABAAR [4]; EC10 GABA, Hill slope constrained to 1.7
  fitted maximal enhancement ratio: 2.1 ± 0.4
Tadpoles [5]; 2.5 or 10 μM 21-pTFDBzox-AP
  antagonism of alphaxalone's anesthetic action: no significant antagonism
Tadpoles [5]; tadpoles exposed to 1, 2, 3 and 10 μM
  Loss of righting reflexes (LoRR): No LoRR
α1β3 GABAAR [6]; detergent/lipid micelles
  Hill coefficient nH of [3H]muscimol binding enhancement: 1.45 ± 0.51
  maximal enhancement of [3H]muscimol binding: 172 ± 6%
α1β3 GABAAR [6]; membranes
  Hill coefficient nH of [3H]muscimol binding enhancement: 1.71 ± 0.10
  maximal enhancement of [3H]muscimol binding: 271 ± 7%
α1β3γ2L GABAAR [2]; 5 μM
  effect on GABA EC50: did not reduce the GABA EC50
α1β3γ2L GABAAR [2]
  enhancement of EC5 GABA-activated currents: 2.6 ± 0.3 fold
α1β3γ2L GABAAR [2]; EC5 GABA, Hill slope constrained to 1.7
  fitted maximal enhancement ratio: 2.6 ± 0.3
α1L264Tβ3γ2L receptors; 2 μM, no GABA
  current elicited as % of the maximal GABA response: approximately 21%
  direct increase of inward current in the absence of GABA: about 50%
α1Q242Wβ3γ2L receptors
  positive modulation in α1Q242W mutant receptors: eliminated positive modulation

## pregnenolone sulfate
α1β3 GABAAR [1]; 100 μM
  inhibition of photolabeling: no inhibition

## C=CC[C@@]1(c2cccc(C3(C(F)(F)F)N=N3)c2)C(=O)NC(=O)N(C)C1=O [R-mTFD-MPAB]
α1β3 GABAAR [1]; 60 μM
  inhibition of photolabeling: no inhibition

## CCOC(=O)c1cncn1[C@H](C)c1ccccc1 [etomidate]
α1β3 GABAAR [1]; 1 mM
  inhibition of photolabeling: no inhibition

## CC(=O)[C@H]1CC[C@H]2[C@@H]3CC[C@H]4C[C@H](O)CC[C@]4(C)[C@H]3C(=O)C[C@]12C [alphaxalone, 5α-pregnan-3α-ol-11,20-dione, reference compound]
Tadpoles [7]
  EC50: 1000 to 2000 nM
Tadpoles [5]; read-out: anesthetic EC50 (LoRR), alphaxalone alone, 60 minutes equilibration
  EC50: 1400 ± 300 nM
Tadpoles [5]; read-out: anesthetic EC50 of alphaxalone, in constant presence of […] 21-pTFDBzox-AP
  EC50: 920 ± 300 nM
